Measurements published in ChEMBL document CHEMBL1153852, “Steroidal lactones as inhibitors of 17beta-hydroxysteroid dehydrogenase type 5: chemical synthesis, enzyme inhibitory activity, and assessment of estrogenic and androgenic activities” (Eur J Med Chem, 2009).

Columns and labels:
[1] = target: T1, Glucocorticoid receptor (Rattus norvegicus) (UniProt P06536); assay: Binding affinity to rat liver glucocorticoid receptor at 1 uM
T1 sequence (whole entry): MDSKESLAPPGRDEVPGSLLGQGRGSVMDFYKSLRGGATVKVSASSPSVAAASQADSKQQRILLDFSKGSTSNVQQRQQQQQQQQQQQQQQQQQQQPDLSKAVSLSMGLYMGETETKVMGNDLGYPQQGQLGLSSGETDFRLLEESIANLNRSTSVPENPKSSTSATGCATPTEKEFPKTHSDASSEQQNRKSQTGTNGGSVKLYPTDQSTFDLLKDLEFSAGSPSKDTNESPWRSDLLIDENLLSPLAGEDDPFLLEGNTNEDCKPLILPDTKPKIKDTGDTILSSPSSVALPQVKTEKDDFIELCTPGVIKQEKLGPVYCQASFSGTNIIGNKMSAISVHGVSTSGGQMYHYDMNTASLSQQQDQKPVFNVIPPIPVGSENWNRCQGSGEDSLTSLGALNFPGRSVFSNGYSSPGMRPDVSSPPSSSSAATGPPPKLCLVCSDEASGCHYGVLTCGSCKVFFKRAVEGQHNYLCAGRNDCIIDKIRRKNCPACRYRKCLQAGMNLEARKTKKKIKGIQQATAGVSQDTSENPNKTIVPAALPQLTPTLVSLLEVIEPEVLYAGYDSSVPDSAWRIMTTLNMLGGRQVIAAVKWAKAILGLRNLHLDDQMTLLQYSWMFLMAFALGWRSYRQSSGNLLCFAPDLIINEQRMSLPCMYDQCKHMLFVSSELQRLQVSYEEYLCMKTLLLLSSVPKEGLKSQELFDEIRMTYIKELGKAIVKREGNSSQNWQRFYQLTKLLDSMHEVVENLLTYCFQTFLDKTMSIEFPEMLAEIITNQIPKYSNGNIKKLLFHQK
Method in brief: (§1)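 Rat liver glucocorticoid receptor competitive binding, reported as % binding. Bound and free steroid are separated by dextran-coated charcoal adsorption instead of protamine sulfate precipitation.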

[2] = target: T2, Progesterone receptor (Rattus norvegicus) (UniProt Q63449); assay: Binding affinity to rat uterus progesterone receptor at 0.01 uM
T2 sequence (whole entry): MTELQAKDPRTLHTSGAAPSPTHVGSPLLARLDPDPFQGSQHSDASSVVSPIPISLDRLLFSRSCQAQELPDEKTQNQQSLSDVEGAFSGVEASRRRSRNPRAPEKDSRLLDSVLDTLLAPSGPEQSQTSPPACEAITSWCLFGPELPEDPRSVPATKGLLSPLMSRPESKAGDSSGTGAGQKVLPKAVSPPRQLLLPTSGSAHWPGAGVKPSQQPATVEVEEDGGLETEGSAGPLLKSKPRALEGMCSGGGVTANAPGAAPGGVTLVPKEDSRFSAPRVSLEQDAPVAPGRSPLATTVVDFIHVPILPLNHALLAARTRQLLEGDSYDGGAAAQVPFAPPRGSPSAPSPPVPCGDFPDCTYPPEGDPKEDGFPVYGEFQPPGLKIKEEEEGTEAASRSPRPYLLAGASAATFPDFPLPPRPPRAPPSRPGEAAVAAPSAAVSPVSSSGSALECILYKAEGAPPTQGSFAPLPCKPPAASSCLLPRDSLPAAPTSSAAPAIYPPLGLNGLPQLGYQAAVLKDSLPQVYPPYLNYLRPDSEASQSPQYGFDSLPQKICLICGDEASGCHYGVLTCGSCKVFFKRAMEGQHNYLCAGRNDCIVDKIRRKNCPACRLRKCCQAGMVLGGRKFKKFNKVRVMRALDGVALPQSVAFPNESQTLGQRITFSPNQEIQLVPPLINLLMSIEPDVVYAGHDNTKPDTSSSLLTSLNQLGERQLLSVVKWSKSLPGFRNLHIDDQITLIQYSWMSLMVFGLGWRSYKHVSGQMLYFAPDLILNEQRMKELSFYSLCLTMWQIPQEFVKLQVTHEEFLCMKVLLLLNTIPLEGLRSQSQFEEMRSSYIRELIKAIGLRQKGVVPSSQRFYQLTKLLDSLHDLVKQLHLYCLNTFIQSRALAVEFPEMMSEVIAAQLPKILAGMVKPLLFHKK

[3] = target: T2, Progesterone receptor (Rattus norvegicus); assay: Binding affinity to rat uterus progesterone receptor at 1 uM
[4] = target: T1, Glucocorticoid receptor (Rattus norvegicus); assay: Binding affinity to rat liver glucocorticoid receptor at 0.1 uM; method in brief: as §1
[5] = target: T3, Androgen receptor (Rattus norvegicus) (UniProt P15207); assay: Binding affinity to rat ventral prostate androgen receptor at 0.1 uM; type: tissue-based; conditions: Prostate gland
T3 sequence (whole entry): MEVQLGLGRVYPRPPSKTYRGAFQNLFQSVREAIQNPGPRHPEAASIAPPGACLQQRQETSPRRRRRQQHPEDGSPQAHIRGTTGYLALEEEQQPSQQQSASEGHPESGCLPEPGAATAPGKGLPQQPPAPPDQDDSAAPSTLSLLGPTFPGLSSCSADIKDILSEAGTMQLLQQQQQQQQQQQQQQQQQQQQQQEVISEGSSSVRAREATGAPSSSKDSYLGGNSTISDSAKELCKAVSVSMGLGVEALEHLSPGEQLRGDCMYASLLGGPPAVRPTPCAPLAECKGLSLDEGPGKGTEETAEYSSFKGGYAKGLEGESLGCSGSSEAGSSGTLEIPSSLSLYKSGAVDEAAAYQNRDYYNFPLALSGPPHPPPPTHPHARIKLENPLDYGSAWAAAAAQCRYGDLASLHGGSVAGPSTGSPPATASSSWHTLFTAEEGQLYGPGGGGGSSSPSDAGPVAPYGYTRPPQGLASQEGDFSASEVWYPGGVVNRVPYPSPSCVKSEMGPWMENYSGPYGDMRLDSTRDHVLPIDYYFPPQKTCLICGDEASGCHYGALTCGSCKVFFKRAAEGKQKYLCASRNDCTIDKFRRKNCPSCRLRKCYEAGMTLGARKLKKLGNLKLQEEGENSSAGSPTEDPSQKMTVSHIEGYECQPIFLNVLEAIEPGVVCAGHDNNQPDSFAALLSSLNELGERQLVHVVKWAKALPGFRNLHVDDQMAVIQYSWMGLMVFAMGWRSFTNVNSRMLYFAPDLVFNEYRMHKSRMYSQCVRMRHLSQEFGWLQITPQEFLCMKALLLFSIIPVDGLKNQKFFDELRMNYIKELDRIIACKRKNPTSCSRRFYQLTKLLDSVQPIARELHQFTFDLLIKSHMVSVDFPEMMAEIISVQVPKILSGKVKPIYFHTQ

[6] = target: T1, Glucocorticoid receptor (Rattus norvegicus); assay: Binding affinity to rat liver glucocorticoid receptor at 10 uM; method in brief: as §1

Activity [4]	Activity [5]	Activity [6]	SMILES	Activity [1]	Activity [2]	Activity [3]
			CC1(C)CC[C@@]2(CC[C@H]3[C@@H]4CCc5ccccc5[C@H]4CC[C@@]32C)OC1=O	0%	0%	5%
0%	0%	24%	CC1(C)CC[C@@]2(CC[C@H]3[C@@H]4CCc5cc(O)ccc5[C@H]4CC[C@@]32C)OC1=O			
